The text below walks through data of article PMC10091778 (Drug Development Research, 2022).

Series [1] concerns 4T1 murine triple negative breast cancer cells. Kind of series: Resazurin cell viability assay on 4T1 cells. It counts as cell-based. The following applies: Mus musculus, 4T1, 72 h, read-out: IC50 4T1. The method in brief:
(§1)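 Cells were seeded in 96-well plates (4T1 10,000, A549 10,000, HL-60 20,000 per well), with adherent lines settling overnight. Test compound came from a 10 mM DMSO stock, serially diluted in medium to 1.56–50 µM (some 39 nM–12.5 µM), for 72 h; three biological replicates. Resazurin (0.15 mg/ml stock, 20 µl per 100 µl) ran 2 h at 37 °C, read at 530/580 nm. Viability was set against untreated and blank wells; IC50 from curves.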

Series [2] deals with 4T1, A549, and HL‐60 cells. It counts as cell-based. The settings on record: resazurin assay, 72 h, up to 50 µM, three cancer cell lines. In outline:
as §1
For orientation: Alamar Blue is a resazurin reagent that responds to reducing activity.

Series [3] relates to HL‐60 human acute promyelocytic leukemia cells. Kind of series: Resazurin cell viability assay on HL-60 cells. The class given is cell-based. The settings on record: HL-60, 72 h, read-out: IC50 HL‐60. In outline: as §1
The test system of series [4] is HL‐60 cells. Kind of series: Sub-G1 DNA fragmentation analysis by flow cytometry. The class given is cell-based, human. The following applies: 6 µM, 72 h; mean ± SD; untreated 11.7 ± 1.2%. (Flow cytometry measures light scatter and fluorescence of single cells or particles in a stream.)
For series [5], the system named is HL‐60 cells. Kind of series: Cell cycle analysis by flow cytometry. It counts as cell-based, human. The settings on record: 72 h; for Cells in G2/M phase: untreated 17.3 ± 1.7%.
For series [6], the system named is HL‐60 cells. Briefly: Annexin V / propidium iodide flow cytometry. The class given is cell-based, human. The following applies: 6 µM, 24 h; for Early apoptotic cells (AnnV+/PI−): untreated 1.9 ± 0.5%; for Late apoptotic cells (AnnV+/PI+): untreated 9.5 ± 2.7%; for Living cells (AnnV−/PI−): untreated 85 ± 3.9%. The method in brief:
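HL-60 cells (100,000) were treated for 24 h at 1, 3 or 6 µM, then resuspended in Annexin V binding buffer (0.01 M HEPES, 0.14 M NaCl, 2.5 mM CaCl2). Annexin V-Alexa 488 was added for 15 min in the dark at room temperature, then PI (10 µg/ml). Quadrant percentages were taken by flow cytometry; three biological replicates, mean ± SD; two-tailed t test against untreated.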

Series [7] deals with HL‐60 cells. Kind of series: Mitochondrial membrane depolarization by JC-1 staining. The settings on record: 16 h, untreated 7.6 ± 0.6%; for Cells with green JC‐1 accumulation (depolarized MMP): 3 µM; for Cells with green JC‐1 monomers (depolarized MMP): 6 µM. The class given is cell-based, human.

Molecules are shown by their SMILES.

As usually defined, the IC50 is the concentration that inhibits the measured activity by half. As to `CCOC(=O)c1[nH]c(N)nc1-c1cccc(NC(=O)c2ccc3cccc(O)c3n2)c1` [Compound 17, Ethyl 2‐amino‐4‐(3‐(8‐hydroxyquinoline‐2‐carboxamido)phenyl)−1H‐imidazole‐5‐carboxylate], the half-maximal inhibitory concentration (IC50) in series [1] came out at 17.1 µM; in series [3] it was 5.81 µM. Also, in series [2], the “Cytotoxic / antiproliferative activity in words” value is listed as “low antiproliferative activity”.
Take `Nc1nc(-c2cccc(NC(=O)c3cc4cc(F)ccc4[nH]3)c2)c(C(=O)c2ccccc2)[nH]1` [Compound 23, N‐(3‐(2‐amino‐5‐benzoyl‐1H‐imidazol‐4‐yl)phenyl)‐5‐fluoro‐1H‐indole‐2‐carboxamide]: the IC50 in series [1] came out at 9.05 µM. Moreover, the “DNA fragmentation (sub‐G1 population) of HL‐60 cells” value in the series with HL‐60 cells [4] was determined as 22.9 ± 1.2%. The “Cells in G2/M phase” value with HL‐60 cells [5] (3 µM) is 22.4 ± 1.6%. Moreover, the “Cells in G2/M phase” value in the series with HL‐60 cells [5] (6 µM) came out at 39.2 ± 3.1%. The “Effect on cell cycle distribution, in words” value (“Effect” below) in the series on HL‐60 cells [5] is “significantly disturbed cell cycle distribution”. Also, the “Cytotoxic / antiproliferative activity in words” value in series [2] is “hampered the viability of all three tested cell lines”. Also, the IC50 in series [3] turned out to be 5.21 µM. Moreover, in the series with HL‐60 cells [6] (mean ± SD), the “Early apoptotic cells (AnnV+/PI−)” value is 3.2 ± 0.7%, the “Late apoptotic cells (AnnV+/PI+)” value turned out to be 15.5 ± 3.9% and the “Living cells (AnnV−/PI−)” value stood at 76.8 ± 3.5%. Further, in the series with HL‐60 cells [7], the “Cells with green JC‐1 accumulation (depolarized MMP)” value is on record as 9.1 ± 0.2% and the “Cells with green JC‐1 monomers (depolarized MMP)” value is listed as 13.4 ± 0.8%.
For `CCOC(=O)c1[nH]c(N)nc1-c1cccc(NC(=O)c2cc3ccccc3[nH]2)c1` [Compound 16, Ethyl 4‐(3‐(1H‐indole‐2‐carboxamido)phenyl)−2‐amino‐1H‐imidazole‐5‐carboxylate], the IC50 in series [1] was 19.3 µM; in series [3] it was 14.4 µM.
Take `Nc1nc(-c2ccc(NC(=O)c3cc4cc(Br)ccc4[nH]3)cc2)c(C(=O)c2ccccc2)[nH]1` [Compound 35, N‐(4‐(2‐amino‐5‐benzoyl‐1H‐imidazol‐4‐yl)phenyl)‐5‐bromo‐1H‐indole‐2‐carboxamide]: the concentration for half-maximal inhibition (IC50) came out at 11 µM in series [1] and 6.77 µM in series [3]. In addition, the “Cells in G2/M phase” value in the series on HL‐60 cells [5] (1 µM) turned out to be 20.8 ± 0.4%. In addition, the “Effect” value with HL‐60 cells [5] was “significantly disturbed cell cycle distribution”. The “Cytotoxic / antiproliferative activity in words” value in series [2] is “hampered the viability of all three tested cell lines”. Also, the “AnnexinV translocation, in words” value in the series on HL‐60 cells [6] is “did not influenced AnnexinV translocation significantly”.
`Cc1ccc(NC(=O)c2cc3cc(Br)ccc3[nH]2)cc1-c1nc(N)[nH]c1C(=O)c1ccccc1` [Compound 34, N‐(3‐(2‐amino‐5‐benzoyl‐1H‐imidazol‐4‐yl)‐4‐methylphenyl)‐5‐bromo‐1H‐indole‐2‐carboxamide]: the IC50 came out at 27 µM in series [1] and 24.3 µM in series [3].
In the case of `Nc1nc(-c2cccc(NC(=O)c3cc(Br)c[nH]3)c2)c(C(=O)c2ccccc2)[nH]1` [Compound 21, N‐(3‐(2‐amino‐5‐benzoyl‐1H‐imidazol‐4‐yl)phenyl)‐4‐bromo‐1H‐pyrrole‐2‐carboxamide], the “Cytotoxic / antiproliferative activity in words” value in series [2] is “completely inactive”.
With `Nc1nc(-c2cccc(NC(=O)c3ccc[nH]3)c2)c(C(=O)c2ccccc2)[nH]1` [Compound 22, N‐(3‐(2‐amino‐5‐benzoyl‐1H‐imidazol‐4‐yl)phenyl)‐1H‐pyrrole‐2‐carboxamide], in series [2], the “Cytotoxic / antiproliferative activity in words” value is “low antiproliferative activity”. Besides, in series [3], the IC50 worked out at 6.9 µM.
As to `Nc1nc(-c2cccc(NC(=O)c3cc4ccccc4[nH]3)c2)c(C(=O)c2ccccc2)[nH]1` [Compound 25, N‐(3‐(2‐amino‐5‐benzoyl‐1H‐imidazol‐4‐yl)phenyl)‐1H‐indole‐2‐carboxamide], in series [2], the “Cytotoxic / antiproliferative activity in words” value is “low antiproliferative activity”. The half-maximal inhibitory concentration (IC50) in series [3] is 6.34 µM.
Turning to `Nc1nc(-c2cccc(NC(=O)c3ccccn3)c2)c(C(=O)c2ccccc2)[nH]1` [Compound 20, N‐(3‐(2‐amino‐5‐benzoyl‐1H‐imidazol‐4‐yl)phenyl)picolinamide], the figures for the IC50 in series [1] and in series [3] were 30.7 µM and 24.8 µM, respectively.
For `CCOC(=O)c1[nH]c(N)nc1-c1cccc(NC(=O)c2cc3cc(F)ccc3[nH]2)c1` [Compound 31, Ethyl 2‐amino‐4‐(3‐(5‐fluoro‐1H‐indole‐2‐carboxamido)phenyl)‐1H‐imidazole‐5‐carboxylate], in that order: 14.4 µM and 10 µM.
On to `COc1ccc2[nH]c(C(=O)Nc3cccc(-c4nc(N)[nH]c4C(C)=O)c3)cc2c1` [Compound 26, N‐(3‐(5‐acetyl‐2‐amino‐1H‐imidazol‐4‐yl)phenyl)‐5‐methoxy‐1H‐indole‐2‐carboxamide], for which the IC50 turned out to be 35 µM in series [1] and 24.8 µM in series [3].
As for `COc1ccc2[nH]c(C(=O)Nc3cccc(-c4nc(N)[nH]c4C(=O)c4ccccc4)c3)cc2c1` [Compound 27, N‐(3‐(2‐amino‐5‐benzoyl‐1H‐imidazol‐4‐yl)phenyl)‐5‐methoxy‐1H‐indole‐2‐carboxamide], the IC50 in series [1] stood at 11.7 µM. The “DNA fragmentation (sub‐G1 population) of HL‐60 cells” value in the series with HL‐60 cells [4] is 53.8 ± 7.3%. The “Cytotoxic / antiproliferative activity in words” value in series [2] was “hampered the viability of all three tested cell lines”. Also, the IC50 in series [3] stood at 3.12 µM. Further, in the series with HL‐60 cells [6] (mean ± SD), the “Early apoptotic cells (AnnV+/PI−)” value was 16.1 ± 0.6%, the “Late apoptotic cells (AnnV+/PI+)” value came out at 50.7 ± 0.9% and the “Living cells (AnnV−/PI−)” value was 30.5 ± 0.7%. In addition, in the series on HL‐60 cells [6] (mean ± SD, untreated 3.6 ± 1.6%), the “Necrotic cells (AnnV−/PI+)” value is reported as 2.5 ± 0.3%. Moreover, in the series with HL‐60 cells [7], the “Cells with green JC‐1 accumulation (depolarized MMP)” value came to 13.3 ± 1.1% and the “Cells with green JC‐1 monomers (depolarized MMP)” value is 42.4 ± 0.8%.
Regarding `Nc1nc(-c2cc(Cl)cc(NC(=O)c3cc4cc(Br)ccc4[nH]3)c2)c(C(=O)c2ccccc2)[nH]1` [Compound 33, N‐(3‐(2‐amino‐5‐benzoyl‐1H‐imidazol‐4‐yl)‐5‐chlorophenyl)‐5‐bromo‐1H‐indole‐2‐carboxamide], in series [1], the IC50 amounted to 11.5 µM. The “Cells in G0/G1 phase” value in the series with HL‐60 cells [5] (6 µM, control 64.3 ± 1.9%) was 74.1 ± 1.4%. Also, in the series with HL‐60 cells [5], the “Concentrations at which arrest in G0/G1 phase occurred” value was in the range of 3 to 6 µM and the “Effect” value is given as “significantly disturbed cell cycle distribution”. Also, the “Cytotoxic / antiproliferative activity in words” value in series [2] is on record as “hampered the viability of all three tested cell lines”. Also, the concentration for half-maximal inhibition (IC50) in series [3] amounted to 6.44 µM. Besides, in the series with HL‐60 cells [6] (mean ± SD), the “Late apoptotic cells (AnnV+/PI+)” value is given as 15.6 ± 1.8% and the “Living cells (AnnV−/PI−)” value is recorded as 79.1 ± 1.9%.
`CC(=O)c1[nH]c(N)nc1-c1cccc(NC(=O)c2cc3cc(F)ccc3[nH]2)c1` [Compound 30, N‐(3‐(5‐acetyl‐2‐amino‐1H‐imidazol‐4‐yl)phenyl)‐5‐fluoro‐1H‐indole‐2‐carboxamide]: the half-inhibitory concentration (IC50) came to 25.3 µM in series [1] and 25 µM in series [3].
Regarding `Nc1nc(-c2cccc(NC(=O)c3ccc4ccccc4n3)c2)c(C(=O)c2ccccc2)[nH]1` [Compound 19, N‐(3‐(2‐amino‐5‐benzoyl‐1H‐imidazol‐4‐yl)phenyl)quinoline‐2‐carboxamide], in series [2], the “Cytotoxic / antiproliferative activity in words” value is “completely inactive”.
Regarding `Nc1nc(-c2cccc(NC(=O)c3ccc4cccc(O)c4n3)c2)c(C(=O)c2ccccc2)[nH]1` [Compound 18, N‐(3‐(2‐amino‐5‐benzoyl‐1H‐imidazol‐4‐yl)phenyl)−8‐hydroxyquinoline‐2‐carboxamide], the IC50 came out at 13.9 µM in series [1] and 8.95 µM in series [3]. Besides, the “Cytotoxic / antiproliferative activity in words” value in series [2] is reported as “low antiproliferative activity”.
On to `CCOC(=O)c1[nH]c(N)nc1-c1cccc(NC(=O)c2cc3cc(OC)ccc3[nH]2)c1` [Compound 24, Ethyl 2‐amino‐4‐(3‐(5‐methoxy‐1H‐indole‐2‐carboxamido)phenyl)‐1H‐imidazole‐5‐carboxylate], for which the 50% inhibitory concentration (IC50) in series [1] came out at 12.6 µM; in series [3] it was 7.57 µM. Also, in series [2], the “Cytotoxic / antiproliferative activity in words” value is “low antiproliferative activity”.
Consider `Nc1nc(-c2cc(NC(=O)c3cc4cc(Br)ccc4[nH]3)ccc2Cl)c(C(=O)c2ccccc2)[nH]1` [Compound 32, N‐(3‐(2‐amino‐5‐benzoyl‐1H‐imidazol‐4‐yl)‐4‐chlorophenyl)‐5‐bromo‐1H‐indole‐2‐carboxamide], for which, in series [1], the IC50 is 12.4 µM. Also, in the series on HL‐60 cells [5], the “Concentrations at which arrest in G0/G1 phase occurred” value lay within 1 to 6 µM and the “Effect” value was “significantly disturbed cell cycle distribution”. For the same molecule, the “Cytotoxic / antiproliferative activity in words” value in series [2] was “hampered the viability of all three tested cell lines”. Further, the IC50 in series [3] turned out to be 7.82 µM. Also, in the series on HL‐60 cells [6] (mean ± SD), the “Late apoptotic cells (AnnV+/PI+)” value was 11.7 ± 2.6% and the “Living cells (AnnV−/PI−)” value came to 78.9 ± 1.6%.
